Activity calls are given as the source filed them. The rule behind the calls is not given here.

Experimental findings from ChEMBL document CHEMBL1833877, “Antinociceptive properties of bergenin” (J Nat Prod, 2011) are described below.

Data set [1] has as its system Mus musculus. Briefly: Antinociceptive activity in mouse assessed as inhibition of acetic acid-induced abdominal constrictions at 10 mg/kg, ip administered 40 mins before acetic acid challenge measured for 30 mins. The class given is functional, organism-based. Also noted: dose 10 mg/kg. Conditions: Abdomen. Summed up: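 Dosing was ip in 2% DMSO/saline 40 min before ip acetic acid (0.8% v/v, 10 mL/kg). Writhes (abdominal contraction with hind-limb stretching) were counted over 0–30 min. n = 6 mice/group, means ± SEM, ANOVA with Tukey.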

Data set [2] relates to Mus musculus. The experiment in a line: Antinociceptive activity against formalin-induced pain in mouse assessed as paw licking during early phase (0 to 10 mins) at 10 mg/kg, ip administered 40 mins before formalin challenge. Also noted: dose 10 mg/kg. The class given is functional, organism-based. In outline:
(§1)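 Mice were acclimated 30 min in an observation chamber, then given 20 μL of 2.5% formalin sc into the dorsal hind paw. Dosing was ip (2% DMSO/saline vehicle) 40 min beforehand. Time spent licking the injected paw was scored over 0–10 min and 10–60 min. n = 6/group, means ± SEM, ANOVA with Tukey.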

For data set [3], the system named is Mus musculus. The experiment in a line: Antinociceptive activity against formalin-induced pain in mouse assessed as paw licking during late phase (10 to 60 mins) at 10 mg/kg, ip administered 40 mins before formalin challenge. The class given is functional, organism-based. Details: dose 10 mg/kg. In outline: as §1
Data set [4] has as its system Mus musculus. Briefly: Antinociceptive activity against Freund's complete adjuvant-induced paw inflammation in mouse assessed as reduction in paw edema at 2 mg/kg, ip administered 40 mins before CFA challenge measured after 6 hrs. The class given is functional, organism-based. Also noted: dose 2 mg/kg. Summed up:
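CFA (20 μL, 1 mg/mL heat-killed M. tuberculosis) was injected sc into the right hind plantar surface. Treatment was ip in 2% DMSO/saline 40 min before. Paw volume was read by plethysmometer before and after CFA, and edema taken as the volume difference (mm3/paw). n = 6 mice/group, means ± SEM, two-way ANOVA with Bonferroni.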

The test system of data set [5] is Mus musculus. Briefly: Inhibition of IL1-beta production in Freund's complete adjuvant-induced mouse at 2 mg/kg, ip administered 40 mins before CFA challenge measured after 2 hrs by ELISA. The class given is functional, organism-based. Also noted: dose 2 mg/kg. Summed up:
(§2)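 CFA was given intraplantar, with ip dosing (2% DMSO/saline vehicle) 40 min earlier. At 2 h, paw skin was taken under terminal halothane anesthesia. Tissue was extracted (100 mg/mL PBS with 0.4 M NaCl, 0.05% Tween 20 and protease inhibitors) and centrifuged at 3000g for 10 min. Supernatant was assayed by mouse ELISA, in pg/mL. n = 6/group.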

Data set [6] deals with Mus musculus. The experiment in a line: Inhibition of TNF-alpha production in Freund's complete adjuvant-induced mouse at 2 mg/kg, ip administered 40 mins before CFA challenge measured after 2 hrs by ELISA. The class given is functional, organism-based. Also noted: dose 2 mg/kg. Summed up:
as §2
For orientation: An ELISA detects its analyte on a solid surface through an enzyme-linked reagent.

Data set [7] concerns Mus musculus. The experiment in a line: Neurotoxicity in mouse assessed as effect on motor coordination by measuring reduced latency at 10 mg/kg, ip after 40 mins by rotarod test. The class given is toxicity, organism-based. Conditions: in vivo. Details: dose 10 mg/kg, route intraperitoneal. Summed up:
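Rotarod: a 3 cm bar split into five compartments, turning at a constant 5 rpm. Male mice were placed on the rod 40 min after ip dosing (vehicle 2% DMSO in saline), and time on the rod was recorded up to 120 s. Result is mean time per group; n = 6, one-way ANOVA with Tukey's test.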

Data set [8] concerns Mus musculus. Briefly: Neurotoxicity in mouse assessed as effect on motor coordination at 10 mg/kg, ip after 40 mins by open field test. The class given is toxicity, organism-based. Also noted: dose 10 mg/kg, route intraperitoneal. Conditions: in vivo. In outline: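 Male mice were dosed ip (vehicle 2% DMSO in saline). 40 min later each was placed alone in a 40 × 60 × 50 cm wooden box with the floor divided into 12 squares. Squares crossed with all four paws were counted over 3 min. n = 6 mice per group, means ± SEM, one-way ANOVA with Tukey's test.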

Regarding `COc1ccc2c(c1)c(CC(=O)O)c(C)n2C(=O)c1ccc(Cl)cc1`, the outcome in the data set on Mus musculus [1], in the data set with Mus musculus [2] and in the data set with Mus musculus [3] was Active.
Turning to `C[C@@H]1C[C@H]2[C@@H]3CCC4=CC(=O)C=C[C@]4(C)[C@@]3(F)[C@@H](O)C[C@]2(C)[C@@]1(O)C(=O)CO`, in the data set with Mus musculus [4], the outcome was inactive. In addition, the inhibition result in the data set on Mus musculus [5] and in the data set on Mus musculus [6] was “Active” throughout.
Regarding `CN1C(=O)CN=C(c2ccccc2)c2cc(Cl)ccc21` [DIAZEPAM], the Activity result in the data set on Mus musculus [7] and in the data set on Mus musculus [8] was “Toxic” throughout.
